Screen size: about 2,500 compounds; about 1,200 (48%) were called active. So high a share suggests a set chosen from earlier hits. The list shows a part of the results. Unmarked numbers belong to inactive results.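 The calls were made as follows: active = mean activation above the low control average plus 3 SD, as set in the primary screen (cut at about 12% in these data); inactive = the rest.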

The experiment concerns the target Troponin I, cardiac muscle (Homo sapiens) + Troponin T, cardiac muscle (Homo sapiens) + Troponin C, slow skeletal and cardiac muscles (Homo sapiens) (UniProt P19429+P45379+P63316). In words: calcium sensitizers of cardiac thin filaments – biochemical, IANBD-TnC fluorescence, triplicate, confirmation (AID 504383).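 Also: 0% = DMSO at 0.472 mM calcium and 100% = DMSO at 2.9 mM calcium.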 The note with it: IANBD-labeled cardiac RTF, Ca2+ sensitivity fluorescence; at 7.2 µM; stronger effect = higher value; scaled from EC20 to saturating calcium; tested at EC20 calcium, 0.472 mM. The essentials:
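material = labelled regulated thin filaments | probe or stimulus = Ca2+ 0.472 mM, EC20 level | dosing = single nominal compound dose of 7.2 µM | schedule = 15 min at 25 °C | signal = fluorescence intensity of labelled filaments | evaluation = fluorescence gain scaled between EC20 and EC100 calcium controls | benchmarks = low control EC20 calcium, high control EC100 calcium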
On to `O=C(c1ccco1)N1CCN(c2ncnc3c(-c4ccc(Cl)cc4)nsc23)CC1`, for which the activation is 112% (active).

In the case of `CCN(CC)C(=O)Cn1c(C)c(/C=C/c2cc[n+](C)cc2)c2ccccc21`, the activation was 6.95%.

For the compound `CCOC(=O)c1sc2nc(C)nc(SCC(=O)NC3CCS(=O)(=O)C3)c2c1C` (stereo not drawn), the activation was 32.3% (active).

Consider `CCOc1ccc2noc3c2c1C(=O)c1ccccc1-3`, for which the activation is 3.61%.

`O=C(O)C1CCC(CNCc2ccccc2Cl)CC1` (stereo not drawn): the activation is 10.5%.

`COc1cc(/C=C(\C#N)c2nc3ccccc3[nH]2)ccc1O`: the activation was 6.21%.

Consider `NC(=O)c1c(Nc2nc3c(F)cccc3s2)sc2c1CCCC2`, for which the activation was -1.65%.

As for `CCOC(=O)C(CCCCCCC(NC(C)=O)(C(=O)OCC)C(=O)OCC)(NC(C)=O)C(=O)OCC`, the activation is 9.57%.

For `O=c1[nH][nH]c(C(F)(F)F)c1C=NCc1ccccc1Cl`, the activation was 33.6% (active).

In the case of `O=C(CSCc1c(F)cccc1Cl)Nc1ccccc1C(=O)N1CCOCC1`, the activation is 11.5%.

Take `N#CC1=C(N)OC2=C(CC/C2=C\c2ccccc2Cl)C1c1ccccc1Cl` (stereo not drawn): the activation was 317% (active).

For `O=C(NCC1CC1)c1cccc2c1C(=O)c1ccc(N3CCCC3)cc1S2(=O)=O`, the activation was 183% (active).

For `Nc1ccc2nc3c(=O)[nH]c(=S)[nH]c3nc2c1`, the activation was 28.7% (active).

`CCN1C(=S)N[C@@H](CCc2ccccc2)[C@H](C(=O)OC)[C@H]1C`: the activation was 57.4% (active).

With `CN(C)c1ccc(C2C=C(c3ccc(Cl)cc3OC(F)F)Nc3ncnn32)cc1` (stereo not drawn), the activation was 80% (active).

For the compound `N#CC1(C#N)C(c2ccccc2)OC23CCCCC2C1(C#N)C(=N)O3` (stereo not drawn), the activation was -2.46%.

As to `N#Cc1ccccc1OCC(=O)OCC(=O)c1ccc2c(c1)NC(=O)CO2`, the activation was 21.9% (active).

Regarding `COc1cc(OC)cc(-c2c(-c3cccs3)c3cc(-c4ccc(SC)cc4)ccc3n2C)c1`, the activation is 25.8% (active).

For `C=CCNc1nnc(SCC(=O)N2CCC(C(N)=O)CC2)s1`, the activation is 15.8% (active).

Consider `Cc1onc(-c2c(F)cccc2Cl)c1C(N)=S`, for which the activation was 25.8% (active).

For `CN(C)c1ccc(/C=C/C(=O)c2cccc(Br)c2)cc1`, the activation was 9.43%.

As for `CCCOc1ccc(-c2nn(-c3ccccc3)cc2/C=C2\SC(N)=NC2=O)cc1`, the activation is -0.61%.

For the compound `O=C(Nc1ccccc1)C1=C[C@H](c2ccc3c(c2)OCO3)C[C@H](OCCCCO)O1`, the activation is 13% (active).

For `CCN(CC)c1ccc(C=Nc2cc(C)ccc2C)c(O)c1`, the activation was 15.7% (active).

For the compound `COc1ccccc1/C=[N+](\[O-])C1SC(=S)N(C)C1(C)C` (stereo not drawn), the activation was 8.76%.

Take `CCc1ccc(C(C)NC(=O)c2ncn[nH]2)cc1` (stereo not drawn): the activation was 17.2% (active).

As for `O=C(COC(=O)/C=C/c1ccc(Cl)cc1)NCCN1C(=O)CSC1=O`, the activation is 4.03%.

`O=C1c2ccccc2-c2onc3ccc(NCc4ccco4)c1c23`: the activation was 1.47%.

On to `CC1(C)C2CCC(C2)C1(C)N=C1OC(CCl)CS1` (stereo not drawn), for which the activation was 3.58%.

Regarding `CCOC(=O)COc1c(Cl)cc(C2NC(=S)NC(c3ccccc3)=C2C(C)=O)cc1OC` (stereo not drawn), the activation is 10.2%.

For `Cc1cc(NC(=O)COC(=O)C(Cc2ccccc2)NC(=O)c2ccco2)no1` (stereo not drawn), the activation was 39.2% (active).

Regarding `N#CC1(NC(=O)CN2CCN(S(=O)(=O)c3ccccc3F)CC2)CCCC1`, the activation is 2.39%.

Take `CC(=O)c1sc2nc(-c3cccs3)cc(C(F)(F)F)c2c1N`: the activation is -0.48%.

Turning to `O=S(=O)(c1ccc(F)cc1)N1CCN(CCOc2ccccc2)CC1`, the activation is 956% (active).

Consider `CC(C)CC[n+]1ccccc1/C=C/c1ccc(N(C)C)cc1`, for which the activation was 7%.

Consider `S=C1NC2=C(CCC/C2=C\c2ccccc2)C(c2ccccc2)N1` (stereo not drawn), for which the activation was 8.03%.

For the compound `CCc1ccc(C(=O)NNc2cc(Cl)ccc2Cl)cc1`, the activation is 16.7% (active).

With `Cc1cc(C)c2c(=O)n(-c3ccccc3)[nH]c2n1`, the activation is 10.3%.

In the case of `OC(CNCC1CCCO1)Cn1c2ccc(Br)cc2c2cc(Br)ccc21` (stereo not drawn), the activation is 34.1% (active).

As to `Cc1ccc([N+](=O)[O-])c(OCCCN2C(=O)NC(C)(C)C2=O)c1`, the activation was 11%.

With `COc1ccc(CN2CCC(=O)N([C@H](CO)c3ccccc3)CC2)cc1`, the activation was 21.1% (active).

For `CN(C)CCN(C)Cc1c2ccccc2c(CN(C)CCN(C)C)c2ccccc12`, the activation is 27.7% (active).

For the compound `c1ccc2c(c1)CN1CCCC1=N2`, the activation was 3.94%.

In the case of `COc1ccc(OC)c(C2C3CN(C(C)C)CC=C3C(C#N)=C(N)C2(C#N)C#N)c1` (stereo not drawn), the activation is 17.8% (active).

As for `O=C(c1cccs1)N1CCN=C1SCc1cccc(F)c1`, the activation is 0.56%.

`Oc1[nH]c2ccccc2c1N=Nc1ccccc1`: the activation was 26.4% (active).

Turning to `N=c1oc2ccccc2cc1-c1nc(-c2ccccc2)cs1`, the activation is 4.19%.

`Fc1ccc(C2=CC(c3ccc(Br)o3)n3ncnc3N2)cc1` (stereo not drawn): the activation is 5.63%.

With `O=C(/C=C/c1ccccc1[N+](=O)[O-])Nc1cccnc1`, the activation is 5.57%.

As to `Cc1ccc(C)c(NC(=O)CCN2CCOCC2)c1`, the activation is 0.21%.

Turning to `COc1ncnc2c1N=C1CC(C)(C)CC(N)=C1S2`, the activation is 70.2% (active).

For the compound `COc1ccc2c(n1)Sc1nc3ccccc3nc1N2`, the activation was 6.52%.

Regarding `Cc1ccc(C(=O)/C=C/c2cn(CC(O)CN3CCOCC3)c3ccccc23)cc1` (stereo not drawn), the activation was -2.05%.

With `O=C(NCC(=O)N(CC1CCCO1)C1(C(=O)NC2CCCCC2)CCCCC1)c1ccccc1` (stereo not drawn), the activation is 8.78%.

As for `COc1cc2c(cc1OC)-c1cc3ccc4c(c3c[n+]1CC2)OCO4`, the activation was 15.6% (active).

Take `O=C(O)CSc1nc2ccccc2nc1Cc1ccccc1F`: the activation was 413% (active).

Take `COc1ccc(/C=C/c2nc3sc4c(c3c(=O)o2)CCC4)cc1`: the activation is 292% (active).

As to `CCOc1cc(/C=C(\C#N)c2nc(-c3cccs3)c(NC(C)=O)s2)ccc1O`, the activation is 0.64%.

Regarding `CN(CC(=O)NCc1ccco1)S(=O)(=O)c1cccc2cccnc12`, the activation was 32.8% (active).

`COc1cccc(CNC(=O)CCS(=O)(=O)c2cc3c(cc2C)NC(=O)CO3)c1`: the activation is 7.4%.

With `Cc1cc(/C=C2\SC(=S)N(Cc3ccco3)C2=O)c(C)n1-c1cccnc1`, the activation is 48.4% (active).

In the case of `CCCN1C(=O)S/C(=C\c2ccc(N3CCOCC3)o2)C1=O`, the activation was 1.26%.

As to `CN(C)c1ccc(/C=N/N(CCO)C2=NS(=O)(=O)c3ccccc32)cc1`, the activation was 13.5% (active).

Take `COC(=O)CN1C(=S)N(c2ccc(OC)cc2)C(=O)/C1=C/c1ccc(N2CCOCC2)cc1`: the activation was 11.4%.

On to `CC(=O)C1=C(C)N(Cc2ccccc2)C(=O)N[C@@H]1c1cccc(C(F)(F)F)c1`, for which the activation is 8.59%.

On to `Cc1nc(NC(=O)C(Cl)Cl)sc1C(=O)N(C)C`, for which the activation was 8.86%.

Regarding `Nc1nc(SCC(=O)Nc2ccc(Cl)cc2)[nH]c(=O)c1-c1ccccc1`, the activation was 5.51%.

On to `CCC/C(C#Cc1ccc(N(C)C)cc1)=C1/c2ccccc2C(=O)N1c1ccccc1`, for which the activation is 94.7% (active).

Take `Cc1cc(C)n(CC(O)COc2ccccc2)n1` (stereo not drawn): the activation is 6.17%.

With `O=C(CN1CCN(c2ccccc2)CC1)Nc1cccc(C(F)(F)F)c1`, the activation was 5.41%.

As to `COc1ccccc1N1CCN(C(=O)CCC(=O)O)CC1`, the activation was 4.12%.

Turning to `CSCC(O)Cn1ncc2ccccc2c1=O` (stereo not drawn), the activation is 5.97%.

Consider `CCC(C)(C)NC(=O)C(c1ccc(F)cc1)N(Cc1ccco1)C(=O)c1cnccn1` (stereo not drawn), for which the activation was 70.6% (active).

Take `CCN(CC)c1ccc2cc(S(=O)(=O)c3ccc(C)cc3)c(=O)oc2c1`: the activation is 32.5% (active).

With `NS(=O)(=O)c1ccc(NC(=O)COc2ccc(C(=O)c3ccc(F)cc3)cc2)cc1`, the activation is 1350% (active).

Turning to `C#CCOCCOCCOCCNc1nc(N2CCN(C(=O)Cn3cc(CCCCN)nn3)CC2)nc(N2CCN(C(=O)Cn3cc(CC(C)O)nn3)CC2)n1` (stereo not drawn), the activation is 5.79%.

With `CC(C)C(C(=O)O)N1C(=O)/C(=C/c2cccn2C)SC1=S` (stereo not drawn), the activation is 21.6% (active).

In the case of `COc1ncnc2c1NC1=C(S2)C(=NCCC(=O)O)CC(C)(C)C1`, the activation was 70.3% (active).

Regarding `N#C/C(=C/c1ccc(N2CCOCC2)o1)C(=O)Nc1ccccc1`, the activation is 2.26%.

As for `CN(C)S(=O)(=O)c1ccc(C(=O)Oc2cc(=O)[nH]c3ccccc23)cc1`, the activation was 10.2%.

In the case of `COc1ccc2[nH]c3c(c2c1)CCN1C(=O)C(CC(=O)NCCCn2ccnc2)C[C@H](C(=O)N2CCCCC2)[C@@]31C` (stereo partly drawn), the activation was 6.39%.

For the compound `Cc1noc(C)c1NC(=O)N(C)C[C@H]1Oc2c(NS(=O)(=O)c3cccs3)cccc2C(=O)N([C@H](C)CO)C[C@@H]1C`, the activation was 4.83%.

With `CCN1CC=C2C(C#N)=C(N)C(C#N)(C#N)[C@H](c3ccoc3)[C@H]2C1`, the activation was -0.65%.

Turning to `CN(C)c1ccc(N=Cc2nc(-c3ccccc3)oc2O)cc1`, the activation is 37.2% (active).

Take `Cn1c(=O)cc(N)n(Cc2ccccc2)c1=O`: the activation was 42.5% (active).

Consider `COCCn1c(SCC#N)nnc1-c1ccc([N+](=O)[O-])cc1`, for which the activation is 4.93%.

Regarding `CCOc1ccc(N2C(=O)CC(SCc3nc4ccccc4[nH]3)C2=O)cc1` (stereo not drawn), the activation is 16.2% (active).

For `CN(C)C(CNC(=O)c1cccc(S(=O)(=O)N(C)C)c1)c1ccccc1` (stereo not drawn), the activation is 14.9% (active).

(Values after PubChem BioAssay AID504383 (The Scripps Research Institute Molecular Screening Center, 2011).)
